According to ChEMBL document CHEMBL4513216, “Probing the Open Global Health Chemical Diversity Library for Multistage-Active Starting Points for Next-Generation Antimalarials” (ACS Infect Dis, 2020):

Assay: Toxicity liver stage against HepG2, at 10uM
Type: cell-based
Set-up: test concentration 10 uM, cell line HepG2-A16-CD81EGFP
Conditions: human, HepG2-A16-CD81EGFP cells; read-out: INHIBITION
In short: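 Uninfected HepG2-A16-CD81EGFP cells, 3 × 10^3 per well, 1536-well, plated on prespotted compound at 10 μM final, parasite-free screening media added to match infected plates; puromycin 10 μM positive, DMSO 0.5% negative; run in parallel with 48 h PbLuc assay at 37 °C, 5% CO2; viability by CellTiter-Glo luminescence, normalized to controls.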

Structure (SMILES)	cytotoxicity at 10 µM
C/C(NC(=O)c1cccs1)=C1\C(=O)C[C@@H]2[C@H]1C2(C)C	-1.18%
CC(C)(C)n1ncc2c(=O)n(CC(=O)NCCc3ccccc3)cnc21	-11.3%
Cc1cc(NCCc2nc(C)cs2)nc(-c2cccnc2)n1	1.02%
COc1ccccc1CN1C[C@@H](F)[C@@H](OCc2nc3cnccc3[nH]2)C1	-6.66%
CCN(CC)CC[C@H]1CN(C(=O)C(C)(C)C)CC[C@H]1CC(=O)O	0.0915%
COc1c(C(=O)N2CCNC(=O)C2)cnc2c1c(C)nn2C	6.26%
CC(=O)N1CCN(c2cc(N3CCOCC3)cnn2)CC1	-7.09%
O=C(Cc1cccs1)N1CC[C@H]2[C@H]1CCN2Cc1cccnc1	2.41%
CC(=O)N1CCC2(C=C(C(=O)NC3CC3)c3ccccc32)CC1	4.59%
O=C(c1ccc2c(c1)OCO2)N1C[C@H](OCC2CC2)[C@H]2COC[C@H]21	-166%
CS(=O)(=O)N1CCN(C(=O)Cn2ccc3c(Cl)cccc32)CC1	20.6%
O=C(O)c1nnn(Cc2cccc(C(F)(F)F)c2)c1-c1cccnc1	6.46%
CS(=O)(=O)N1CCCC12CCCN(S(=O)(=O)c1ccc(F)cc1)C2 (stereo unspecified)	0.442%
CN(C)c1nc2n(c(=O)n1)CCN2C(=O)Nc1ccc(Cl)cc1	6.36%
Cc1cc(-c2ccc(=O)n(C3CCN(S(=O)(=O)N(C)C)CC3)n2)c(C)o1	6.54%
CC(NC(=O)N1CCC2(C1)OCCO2)c1ccc(F)cc1Cl (stereo unspecified)	-5.16%
CCc1nnc2n1CC(CNCc1nc(-c3ccsc3)no1)CC2 (stereo unspecified)	-5.34%
COc1cccc(S(=O)(=O)NC(=O)C2CC(c3ccccc3)=NO2)c1 (stereo unspecified)	3.73%
Cc1cc(Cn2cncc(Br)c2=O)on1	15.2%
CC(C)(C)OC(=O)N1CCC(NCc2cnn(C(C)(C)C)c2)CC1	4.85%
COC(=O)c1cc(NC(=O)CCc2cscn2)ccc1C	-0.172%

Structure (SMILES)	cytotoxicity at 10 µM
Cc1nc(NC2CCN(C(=O)C3CC3)CC2)c2cnn(C)c2n1	-2.13%
Cc1noc(C)c1S(=O)(=O)N1CCC(n2cccn2)CC1	2.63%
CN(Cc1nc(C(F)(F)F)cs1)C(=O)CCc1ccccn1	23.5%
COC(=O)c1ccc(CN2CCC(c3noc(C)n3)CC2)s1	-1.51%
COc1cc(C)ccc1OCCC(=O)N1CCC(C(N)=O)C1 (stereo unspecified)	6.31%
c1ccc(CCN2CCc3c(ncn3C3CC3)C2)nc1	-1.43%
CN(C)C1CCCN(C(=O)NCCNC(=O)C2CCCCC2)C1 (stereo unspecified)	-1.69%
CC(C)CC(C)NCc1cccnc1N1CCOCC1 (stereo unspecified)	-4.22%
Cc1cccc2ncnc(N3CCOC(C)C3)c12 (stereo unspecified)	0.00648%
COc1cc2c(cc1CNC(=O)Cc1ccc(C)nc1)OC(C)C2 (stereo unspecified)	-6.47%
CC(Nc1cccc2c1OCCO2)C(=O)Nc1ccc(S(N)(=O)=O)cc1 (stereo unspecified)	-3.93%
Cc1ncc(CN(C)C(=O)c2ccc(N3CCOCC3)c(F)c2)s1	5.66%
CS(=O)(=O)NC(=O)c1cc(Cl)c2c(c1)OCCCO2	-4.94%
CCN(CC)C(C)CNC(=O)c1cccnc1Oc1cccnc1 (stereo unspecified)	-2.09%
Cc1nc(C)n(CC2CCCCN2CCCS(N)(=O)=O)n1 (stereo unspecified)	-3.73%
CC(=O)c1cccc(OCCCC(=O)N(C)CC(N)=O)c1	17.3%
CCCn1nnnc1CN1Cc2ccccc2CC1c1nnc(C)o1 (stereo unspecified)	9.52%
Cn1c(C(=O)N(CC(N)=O)C2CCCC2)cc(Cl)c1Cl	9.31%
Cc1nc2cc(O)nn2c(C)c1CCC(=O)N(C)Cc1ccccc1	-141%
COCCn1ccc(NC(=O)Nc2ccccn2)n1	3.18%
NC(=O)CN(C(=O)c1c[nH]c2ncccc12)C1CCCC1	0.441%

Structure (SMILES)	cytotoxicity at 10 µM
CC(O)CN(C)C(=O)Nc1ccn(-c2cccc(C(F)(F)F)c2)n1 (stereo unspecified)	4.85%
CNC(=O)NC(=O)C(C)N1CCCc2cc(OC)ccc2C1 (stereo unspecified)	9.77%
O=C(NCCn1ccnc1)c1cccc(Br)c1	9.3%
CS(=O)(=O)NC1CCN(C(=O)COCc2ccccc2)CC1	-8.61%
COc1cccc(-c2csc(Cn3ccc(=O)[nH]c3=O)n2)c1	3.57%
CC(C)(C)c1ccc(=O)n(CN2CCCC(C(F)(F)F)C2)n1 (stereo unspecified)	-2.19%
COc1c(NC(=O)N(C)CCOc2ccccc2)c(C)nn1C	19.2%
CCc1nn(C)c(CC)c1CNC(=O)Nc1cccc2c1CCN2C	-1.57%
CCc1cc(N2CCC(NCc3ccc(C)o3)CC2)ncn1	2.84%
COCC(=O)NCCc1ccc(I)s1	11.3%
CN(C)C(=O)n1c(C(=O)NC(C)(C)CO)cc2c1c1ccccc1n2C	-76.2%
CCN1CCN(C(=O)c2cc(-c3cccn3C)n[nH]2)[C@H]2CS(=O)(=O)C[C@H]21	-12.5%
CCOC(=O)CC1(Nc2nc(C)nc3c2cnn3C)CCCCC1	5.03%
COc1nccnc1N1CCN(Cc2cccc(F)c2)C(=O)C1	3.77%
CCc1n[nH]c(C(=O)NCCn2ccnc2C)c1C	-9.29%
COc1ccc(-c2n[nH]cc2CN(C)Cc2ccoc2)c(F)c1	-0.174%
CSCC[C@H](NC(C)=O)c1nc(CC(C)C)n[nH]1	6.05%
CC(=O)c1cc(CC(=O)NCc2ccsc2)cs1	2.29%
Cn1ccnc1CCC1CCCCN1Cc1cnc(N2CCCC2)nc1 (stereo unspecified)	1.43%
CCc1nc(N)sc1C(=O)N1CCCC(COc2cccc(C)c2)C1 (stereo unspecified)	-140%
CC(C)=CCN1CCN(CCCOc2ccccc2)[C@H]2CS(=O)(=O)C[C@H]21	-8.34%

Structure (SMILES)	cytotoxicity at 10 µM
Cc1nc2c(c(NCC(c3ccccc3C)N(C)C)n1)CCNC2 (stereo unspecified)	19.2%
Cn1cc2ncn([C@H]3CCN(Cc4ccccc4)C3)c(=O)c2n1	2.89%
CNc1ncc(C(=O)N2CCC(CCc3ccccc3)CC2)cn1	13.1%
COc1ccc(N2CCC(N3CCOC(C(F)(F)F)C3)CC2)cc1 (stereo unspecified)	-20.5%
CCC(C)(C)c1cc(-c2c(C)nn(CCO)c2C)c(C#N)c(N)n1	3.31%
Cc1n[nH]c(C)c1CNC(=O)c1cn(CCC2CCCCN2)nn1 (stereo unspecified)	1.61%
O=C(CC1CCc2ccccc21)NCCSc1cnn[nH]1 (stereo unspecified)	0.878%
CC1CN(C)CCN1C(=O)c1ccn(-c2ccccc2Cl)n1 (stereo unspecified)	-6.33%
Cc1ccc(-c2cc(CNC(=O)N3CCC(O)CC3)on2)cc1	-4.62%
CCS(=O)(=O)c1ccccc1N1CCC(NC(=O)C(C)C)CC1	-3.87%
CNc1nc(CNC(=O)Nc2cccc(C)c2Cl)cs1	-9.04%
CCc1nnsc1C(=O)N1CCCC1c1c(C)nn(C)c1OC (stereo unspecified)	-1.67%
Cc1nc(-c2ccccc2)cc(C2CCNCC2)n1	3.78%
CC(C)N1CC[C@@H]2OC[C@H](C(=O)Nc3cccnc3)C[C@@H]2C1	15.7%
Cn1ccnc1CN1CCN2C[C@H](OCc3ccccc3)C[C@H]2C1	9.37%
CN(C)C(=O)COC[C@@]12CCC[C@@H]1CN(C1CCCC1)C2	-13.2%
Cc1cccc(CN2CCc3ncnc(NC4CCC4)c3CC2)n1	-152%
CC(C)NC(=O)c1ccc2c(c1)C1(CCN(C(C)C)CC1)C(=O)N2	-7.47%
